In ChEMBL document CHEMBL4371031, “In Vitro Antiviral Activity of New Oxazoline Derivatives as Potent Poliovirus Inhibitors” (J Med Chem, 2019):

Assays:
Poliovirus 1 [1] = assay: Antiviral activity against Human poliovirus 1 10239 infected in human HeLa cells assessed as reduction in virus-induced cytopathic effect after 72 hrs by crystal violet staining-based assay; type: functional, organism-based; conditions: Enterovirus C, 10239, HeLa
In short: (§1)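 HeLa cells grown in MEM-10% FBS, seeded at 2x10^5 cells/mL in MEM-2% FBS and preincubated 24 h at 37°C, 5% CO2. Compound and virus were cross-titrated […] compound in 0.5 log10 steps (7-point curves), with duplicate wells and three replicate tests per virus. After 72 h at 37°C, cells were crystal violet stained and read at 590 nm. EC50 came from a four-parameter fit; if all virus dilutions gave >80% monolayer destruction, the value was […].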

Poliovirus 1 [2] = assay: Antiviral activity against Human poliovirus 1 10224 infected in human HeLa cells assessed as reduction in virus-induced cytopathic effect after 72 hrs by crystal violet staining-based assay; type: functional, organism-based; conditions: Enterovirus C, 10224, HeLa; in short: as §1
Poliovirus 3 [3] = assay: Antiviral activity against Human poliovirus 3 10804 infected in human HeLa cells assessed as reduction in virus-induced cytopathic effect after 72 hrs by crystal violet staining-based assay; type: functional, organism-based; conditions: Enterovirus C, 10804, HeLa; in short: as §1
Poliovirus 1 [4] = assay: Antiviral activity against Human poliovirus 1 10242 infected in human HeLa cells assessed as reduction in virus-induced cytopathic effect after 72 hrs by crystal violet staining-based assay; type: functional, organism-based; conditions: Enterovirus C, 10242, HeLa; in short: as §1
Poliovirus 3 [5] = assay: Antiviral activity against Human poliovirus 3 10805 infected in human HeLa cells assessed as reduction in virus-induced cytopathic effect after 72 hrs by crystal violet staining-based assay; type: functional, organism-based; conditions: Enterovirus C, 10805, HeLa; in short: as §1
Poliovirus 1 [6] = assay: Antiviral activity against Human poliovirus 1 Sabin 1 infected in human HeLa cells assessed as reduction in virus-induced cytopathic effect after 72 hrs by crystal violet staining-based assay; type: functional, organism-based; conditions: Enterovirus C, Sabin 1, HeLa; in short: as §1
[7] = Cytotoxicity against human HeLa cells after 72 hrs by ATP-bioluminescence cell viability assay; type: cell-based
In short: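 Luminescent ATP cell-viability read-out on HeLa cells with compound only, run under conditions similar to the cytopathic-effect assay (72 h, 37°C). Signal was compared with cell-only wells. CC50 was derived from the titration curves.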

Poliovirus 1 [8] = assay: Antiviral activity against Poliovirus Sabin 1 infected in human HeLa cells assessed as reduction in virus-induced cytopathic effect after 72 hrs by crystal violet staining-based assay; type: functional, organism-based; conditions: Enterovirus C; in short: as §1
Poliovirus 1 [9] = assay: Antiviral activity against Human poliovirus 1 10235 infected in human HeLa cells assessed as reduction in virus-induced cytopathic effect after 72 hrs by crystal violet staining-based assay; type: functional, organism-based; conditions: Enterovirus C, 10235, HeLa; in short: as §1
Poliovirus 1 [10] = assay: Antiviral activity against Human poliovirus 1 10688 infected in human HeLa cells assessed as reduction in virus-induced cytopathic effect after 72 hrs by crystal violet staining-based assay; type: functional, organism-based; conditions: Enterovirus C, 10688, HeLa; in short: as §1
Poliovirus 2 [11] = assay: Antiviral activity against Human poliovirus 2 10234 infected in human HeLa cells assessed as reduction in virus-induced cytopathic effect after 72 hrs by crystal violet staining-based assay; type: functional, organism-based; conditions: Enterovirus C, 10234, HeLa; in short: as §1
Poliovirus 2 [12] = assay: Antiviral activity against Human poliovirus 2 Sabin 2 infected in human HeLa cells assessed as reduction in virus-induced cytopathic effect after 72 hrs by crystal violet staining-based assay; type: functional, organism-based; conditions: Enterovirus C, Sabin 2, HeLa; in short: as §1
Poliovirus 2 [13] = assay: Antiviral activity against Human poliovirus 2 10229 infected in human HeLa cells assessed as reduction in virus-induced cytopathic effect after 72 hrs by crystal violet staining-based assay; type: functional, organism-based; conditions: Enterovirus C, 10229, HeLa; in short: as §1
Poliovirus 2 [14] = assay: Antiviral activity against Human poliovirus 2 MEF-1 infected in human HeLa cells assessed as reduction in virus-induced cytopathic effect after 72 hrs by crystal violet staining-based assay; type: functional, organism-based; conditions: Enterovirus C, MEF-1, HeLa; in short: as §1
Poliovirus 2 [15] = assay: Antiviral activity against Human poliovirus 2 10219 infected in human HeLa cells assessed as reduction in virus-induced cytopathic effect after 72 hrs by crystal violet staining-based assay; type: functional, organism-based; conditions: Enterovirus C, 10219, HeLa; in short: as §1
Poliovirus 3 [16] = assay: Antiviral activity against Human poliovirus 3 Saukett infected in human HeLa cells assessed as reduction in virus-induced cytopathic effect after 72 hrs by crystal violet staining-based assay; type: functional, organism-based; conditions: Enterovirus C; in short: as §1
Poliovirus 3 [17] = assay: Antiviral activity against Human poliovirus 3 Leon infected in human HeLa cells assessed as reduction in virus-induced cytopathic effect after 72 hrs by crystal violet staining-based assay; type: functional, organism-based; conditions: Enterovirus C; in short: as §1
Poliovirus 2 [18] = assay: Antiviral activity against Human poliovirus 2 10227 infected in human HeLa cells assessed as reduction in virus-induced cytopathic effect after 72 hrs by crystal violet staining-based assay; type: functional, organism-based; conditions: Enterovirus C, 10227, HeLa; in short: as §1
Poliovirus 2 [19] = assay: Antiviral activity against Human poliovirus 2 10243 infected in human HeLa cells assessed as reduction in virus-induced cytopathic effect after 72 hrs by crystal violet staining-based assay; type: functional, organism-based; conditions: Enterovirus C, 10243, HeLa; in short: as §1
[20] = Therapeutic ratio of CC50 for human HeLa cells to EC50 for Poliovirus Sabin 2 infected in human HeLa cells; type: toxicity, cell-based; conditions: read-out: Ratio CC50/EC50
Poliovirus 1 [21] = assay: Antiviral activity against Human poliovirus 1 10236 infected in human HeLa cells assessed as reduction in virus-induced cytopathic effect after 72 hrs by crystal violet staining-based assay; type: functional, organism-based; conditions: Enterovirus C, 10236, HeLa; in short: as §1
Poliovirus 1 [22] = assay: Antiviral activity against Human poliovirus 1 Mahoney infected in human HeLa cells assessed as reduction in virus-induced cytopathic effect after 72 hrs by crystal violet staining-based assay; type: functional, organism-based; conditions: Enterovirus C; in short: as §1
Poliovirus 2 [23] = assay: Antiviral activity against Poliovirus Sabin 2 infected in human HeLa cells assessed as reduction in virus-induced cytopathic effect after 72 hrs by crystal violet staining-based assay; type: functional, organism-based; conditions: Enterovirus C; in short: as §1
Poliovirus 1 [24] = assay: Antiviral activity against Human poliovirus 1 10225 infected in human HeLa cells assessed as reduction in virus-induced cytopathic effect after 72 hrs by crystal violet staining-based assay; type: functional, organism-based; conditions: Enterovirus C, 10225, HeLa; in short: as §1
Poliovirus 1 [25] = assay: Antiviral activity against Human poliovirus 1 10693 infected in human HeLa cells assessed as reduction in virus-induced cytopathic effect after 72 hrs by crystal violet staining-based assay; type: functional, organism-based; conditions: Enterovirus C, 10693, HeLa; in short: as §1
Poliovirus 1 [26] = assay: Antiviral activity against Human poliovirus 1 10240 infected in human HeLa cells assessed as reduction in virus-induced cytopathic effect after 72 hrs by crystal violet staining-based assay; type: functional, organism-based; conditions: Enterovirus C, 10240, HeLa; in short: as §1
Poliovirus 1 [27] = assay: Antiviral activity against Human poliovirus 1 10222 infected in human HeLa cells assessed as reduction in virus-induced cytopathic effect after 72 hrs by crystal violet staining-based assay; type: functional, organism-based; conditions: Enterovirus C, 10222, HeLa; in short: as §1
Poliovirus 1 [28] = assay: Antiviral activity against Human poliovirus 1 10694 infected in human HeLa cells assessed as reduction in virus-induced cytopathic effect after 72 hrs by crystal violet staining-based assay; type: functional, organism-based; conditions: Enterovirus C, 10694, HeLa; in short: as §1
Poliovirus 2 [29] = assay: Antiviral activity against Human poliovirus 2 10226 infected in human HeLa cells assessed as reduction in virus-induced cytopathic effect after 72 hrs by crystal violet staining-based assay; type: functional, organism-based; conditions: Enterovirus C, 10226, HeLa; in short: as §1
Poliovirus 1 [30] = assay: Antiviral activity against Human poliovirus 1 10223 infected in human HeLa cells assessed as reduction in virus-induced cytopathic effect after 72 hrs by crystal violet staining-based assay; type: functional, organism-based; conditions: Enterovirus C, 10223, HeLa; in short: as §1

Work on `Cc1ccc(C(=O)CCC/C=C/c2ccc(C3=NCCO3)cc2)s1` yielded an EC50 (Poliovirus 1 [1]) of 220 nM, an EC50 (Poliovirus 1 [2]) of 1110 nM and an EC50 (Poliovirus 3 [3]) of 20 nM. The EC50 (Poliovirus 1 [4]) was 20 nM, the EC50 (Poliovirus 3 [5]) was 30 nM and the EC50 (Poliovirus 1 [6]) was 340 nM. It also gave a CC50 at 72 h [7] greater than 50000 nM, an EC50 (Poliovirus 1 [8]) of 338 nM and an EC50 (Poliovirus 1 [9]) of 400 nM. The EC50 (Poliovirus 1 [10]) was 40 nM, the EC50 (Poliovirus 2 [11]) was 20 nM and the EC50 (Poliovirus 2 [12]) was 30 nM. The EC50 (Poliovirus 2 [13]) was 510 nM, the EC50 (Poliovirus 2 [14]) was 30 nM and the EC50 (Poliovirus 2 [15]) was 30 nM. The EC50 (Poliovirus 3 [16]) was 40 nM, the EC50 (Poliovirus 3 [17]) was 950 nM and the EC50 (Poliovirus 2 [18]) was 40 nM. The EC50 (Poliovirus 2 [19]) was 30 nM, the selectivity ratio [20] was greater than 1850 and the EC50 (Poliovirus 1 [21]) was 720 nM. For the same compound, the EC50 (Poliovirus 1 [22]) was 70 nM, the EC50 (Poliovirus 2 [23]) was 27 nM and the EC50 (Poliovirus 1 [24]) was 810 nM. For the same compound, the EC50 (Poliovirus 1 [25]) was 980 nM, the EC50 (Poliovirus 1 [26]) was 270 nM and the EC50 (Poliovirus 1 [27]) was 1130 nM. It also gave an EC50 (Poliovirus 1 [28]) of 2300 nM, an EC50 (Poliovirus 2 [29]) of 20 nM and an EC50 (Poliovirus 1 [30]) of 20 nM.

With `Cc1ccc(C(=O)CCCCSc2ccc(C3=NCCO3)cc2)s1` the EC50 (Poliovirus 1 [1]) was 5630 nM, the EC50 (Poliovirus 1 [2]) was greater than 10000 nM and the EC50 (Poliovirus 3 [3]) was 440 nM. It also gave an EC50 (Poliovirus 1 [4]) of 8200 nM, an EC50 (Poliovirus 3 [5]) of 1500 nM and an EC50 (Poliovirus 1 [6]) of 700 nM. For the same compound, the CC50 at 72 h [7] was 20000 nM, the EC50 (Poliovirus 1 [8]) was 118 nM and the EC50 (Poliovirus 1 [9]) was 8470 nM. The EC50 (Poliovirus 1 [10]) was 2800 nM, the EC50 (Poliovirus 2 [11]) was 2470 nM and the EC50 (Poliovirus 2 [12]) was 160 nM. It also gave an EC50 (Poliovirus 2 [13]) of 2770 nM, an EC50 (Poliovirus 2 [14]) of 1260 nM and an EC50 (Poliovirus 2 [15]) of 1200 nM. It also gave an EC50 (Poliovirus 3 [16]) of 1670 nM, an EC50 (Poliovirus 3 [17]) of 1110 nM and an EC50 (Poliovirus 2 [18]) of 4330 nM. The EC50 (Poliovirus 2 [19]) was 1770 nM, the selectivity ratio [20] was 146 and the EC50 (Poliovirus 1 [21]) was 720 nM. It also gave an EC50 (Poliovirus 1 [22]) greater than 10000 nM, an EC50 (Poliovirus 2 [23]) of 137 nM and an EC50 (Poliovirus 1 [24]) greater than 10000 nM. The EC50 (Poliovirus 1 [25]) was greater than 10000 nM, the EC50 (Poliovirus 1 [26]) was 8470 nM and the EC50 (Poliovirus 1 [27]) was 4900 nM. The EC50 (Poliovirus 1 [28]) was 6230 nM, the EC50 (Poliovirus 2 [29]) was 130 nM and the EC50 (Poliovirus 1 [30]) was 3730 nM.

In the case of `Cc1ccc(C(=O)CCCCOc2ccc(C3=NCCO3)cc2)s1`, the EC50 (Poliovirus 1 [1]) is reported as 940 nM, the EC50 (Poliovirus 1 [2]) is reported as greater than 100000 nM and the EC50 (Poliovirus 3 [3]) is reported as greater than 100000 nM. The EC50 (Poliovirus 1 [4]) was 37900 nM, the EC50 (Poliovirus 3 [5]) was 270 nM and the EC50 (Poliovirus 1 [6]) was 12500 nM. For the same compound, the CC50 at 72 h [7] was greater than 50000 nM, the EC50 (Poliovirus 1 [8]) was 90800 nM and the EC50 (Poliovirus 1 [9]) was 4610 nM. For the same compound, the EC50 (Poliovirus 1 [10]) was 40 nM, the EC50 (Poliovirus 2 [11]) was 30 nM and the EC50 (Poliovirus 2 [12]) was 30 nM. It also gave an EC50 (Poliovirus 2 [13]) of 550 nM, an EC50 (Poliovirus 2 [14]) greater than 100000 nM and an EC50 (Poliovirus 2 [15]) of 30 nM. The EC50 (Poliovirus 3 [16]) was 350 nM, the EC50 (Poliovirus 3 [17]) was 170 nM and the EC50 (Poliovirus 2 [18]) was 30 nM. It also gave an EC50 (Poliovirus 2 [19]) of 40 nM, a selectivity ratio [20] greater than 1670 and an EC50 (Poliovirus 1 [21]) of 2720 nM. The EC50 (Poliovirus 1 [22]) was greater than 100000 nM, the EC50 (Poliovirus 2 [23]) was 187 nM and the EC50 (Poliovirus 1 [24]) was 35700 nM. It also gave an EC50 (Poliovirus 1 [25]) of 24200 nM, an EC50 (Poliovirus 1 [26]) of 3620 nM and an EC50 (Poliovirus 1 [27]) of 7890 nM. The EC50 (Poliovirus 1 [28]) was 7220 nM, the EC50 (Poliovirus 2 [29]) was greater than 100000 nM and the EC50 (Poliovirus 1 [30]) was 70 nM.
